Compound activity as filed in PubChem BioAssay.
Shown are actives, neighbours in structure and some others; about 1.8% of the full set was active somewhere.
STEP block – inhibitors of human striatal-enriched phosphatase STEP. recombinant STEP, OMFP fluorogenic substrate, fluorescence. inhibition, % at 20 µM. 360,000 tested, 0.25% active. AID 588621;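 active = inhibition at 20 µM, scaled per plate between control wells, above about 37%, limit read from the data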;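 also: 0% = DMSO with enzyme and substrate and 100% = substrate only without enzyme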
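medium = Bis-Tris buffer pH 6.0, 2.5 mM DTT, 0.005% Tween 20 | test system = STEP (striatal-enriched tyrosine phosphatase) enzyme, cell-free | measure = normalized % inhibition | compound dosing = 20 µM, 1% DMSO | also added = 25 µM OMFP | schedule = reaction 20 min, ambient temperature | measured by = fluorescence read at 480 nm ex / 540 nm em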
Scp-1 inhibitor – Scp-1 (human) phosphatase inhibition | AID 493091 | inhibition, % at 20 µM | 340,000 tested, 0.88% active | Recombinant Scp1, phosphopeptide, malachite green phosphate absorbance | Q9GZU7;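 active = inhibition above about 50% at 20 µM, limit read from the data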;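 also: plate controls were DMSO wells with enzyme for no effect and wells lacking enzyme for full effect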
Target sequence (Q9GZU7 76-261 limits assumed): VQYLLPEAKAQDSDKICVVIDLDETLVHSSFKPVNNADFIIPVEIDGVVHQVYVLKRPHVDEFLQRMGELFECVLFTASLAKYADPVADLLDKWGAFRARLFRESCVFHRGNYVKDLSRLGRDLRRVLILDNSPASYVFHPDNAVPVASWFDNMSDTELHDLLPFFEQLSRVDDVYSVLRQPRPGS
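Test system: SCP-1 phosphatase catalytic domain, residues 76-261; measured by: colorimetric phosphate reagent with accelerator and stabiliser, absorbance at 630 nm; timing: enzyme reaction 45 min at room temperature, colour 5 min, stabilisation 30 min; also added: Phosphorylated 17-residue peptide substrate; compound dosing: one concentration, 20 µM, with 1.0% DMSO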
LMPTP block – LMPTP (human) inhibition. P24666. recombinant LMPTP-A, OMFP fluorogenic substrate, fluorescence intensity. inhibition, % at 20 µM. 360,000 tested, 0.22% active;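 active = compounds that cut the enzyme signal by at least half of the control window in the single-dose screen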;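 also: plate controls were DMSO wells with enzyme plus substrate for no effect and substrate without enzyme for full effect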
Target sequence (P24666 whole entry, looked up): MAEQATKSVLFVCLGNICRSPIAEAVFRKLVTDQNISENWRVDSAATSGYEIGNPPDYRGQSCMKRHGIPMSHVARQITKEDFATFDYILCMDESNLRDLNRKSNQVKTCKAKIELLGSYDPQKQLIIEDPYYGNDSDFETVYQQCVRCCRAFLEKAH
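Test system: LMPTP-A phosphatase enzyme. Amount: LMPTP-A at 0.625 nM final in the reaction. Reagent: OMFP substrate, 400 µM final. Times: 50 min at room temperature. Signal: endpoint fluorescence intensity from OMFP dephosphorylation. Read-out basis: % inhibition. Benchmarks: no-enzyme and uninhibited controls.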
HKDC1 inhibitor – blocks human hexokinase HKDC1 activity. Q2TB90. recombinant HKDC1, G6PDH/diaphorase resazurin coupled fluorescence. inhibition, % at 20 µM. 340,000 tested, 0.16% active. AID 493160;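 active = inhibition above about 35% when tested at 20 µM, limit read from the data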;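 also: plate controls were DMSO wells with enzyme for no effect and DMSO wells lacking enzyme for full effect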
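Test system: HK5 enzyme. Quantity: 5 µg/mL HK5 final. Reagent: glucose and ATP substrates. Schedule: 90 min reaction incubation at room temperature, dark. Technique: resazurin-to-resorufin fluorescence via G6PDH and diaphorase coupling, 525/613 nm. Control set: DMSO wells with and without enzyme mix.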
DNMT1 inh – DNMT1 (human) enzyme inhibition. AID 588458. 360,000 tested, 0.83% active. DNMT1 molecular beacon, Hinp1I cleavage, fluorescence. inhibition (reported as % activation of signal), % at 10 µM; in the data active = inhibition above about 50%
SUMO1-SIM PPI – alters human SUMO1 binding to SIM partners. P63165. SUMO1 binding to a labelled peptide, TR-FRET, 1 h. inhibition, % at 20 µM. 360,000 tested, 0.33% active. AID 602429; in the data active = inhibition above about 37%
Target sequence (P63165 whole entry, looked up): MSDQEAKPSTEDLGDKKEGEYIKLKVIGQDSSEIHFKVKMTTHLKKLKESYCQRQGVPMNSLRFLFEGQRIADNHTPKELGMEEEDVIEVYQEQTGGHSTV
An asterisk follows results filed as active; nt = no result given; + = active, no number; ! = not confirmed by another sample.

SMILES	STEP block	Scp-1 inhibitor	LMPTP block	HKDC1 inhibitor	DNMT1 inh	SUMO1-SIM PPI
CS(=O)(=O)c1ccc(C(=O)OC2CCOC2=O)cc1[N+](=O)[O-] (stereo not drawn)	5	30	-1	2	68*	-25
CC1(C)CC(NC(=O)C2CCC(=O)N(C3CC3)C2)CC(C)(C)C1 (stereo not drawn)	-1	-6	-2	-5	2	0
COC(=O)C1(C)NC(c2ccc(OC)cc2)C2C(=O)N(c3ccccc3)C(=O)C21 (stereo not drawn)	0	-2	-2	-5	-2	5
CCOC(=O)/C(=C\C=C1/Sc2cc(OCC)c(OCC)cc2N1CC)C(C)=O	-129	1	15	4	93*	-201
COc1ccc2c(c1)C(C)(Cc1ccc(C(=O)c3ccccc3)cc1)C(=O)N2 (stereo not drawn)	2	nt	2	nt	-7	-2
Cc1cccc(NC(=O)CNC(=O)Cn2ncc(Cl)c(Cl)c2=O)c1C	8	93*	12	6	83*	11
CCOc1ccc(CCNC(=O)CN2C(=O)NC3(CCCCCC3)C2=O)cc1OCC	1	-6	-1	-2	2	48*
CCCS(=O)(=O)NC(=O)C1(C)CCCN(C(=O)c2cc3ccccc3s2)C1 (stereo not drawn)	5	nt	-2	nt	3	4
Cc1ccc(NC(=O)C(C)Sc2nnc3ccccn23)cc1 (stereo not drawn)	-1	2	0	0	-1	-1
COc1ccccc1Nc1nc(-c2ccc3c(c2)NC(=O)CO3)cs1	-1	1	48	-1	-22	-6
Cc1cc2c(cc1C)NC1(C(=O)Nc3ccccc31)C1=C(CC(C)(C)CC1=O)N2 (stereo not drawn)	-2	-6	0	-2	-4	51*
O=C(NCc1ccon1)c1ccc(OC2CCN(CCc3ccccc3)CC2)cc1	-2	1	1	4	-2	2
Clc1ccc(-c2cnc3n2CCCCC3)cc1	0	3	0	-4	1	43*
O=C1/C(=C\c2cc(Br)cc(Br)c2O)SC(=S)N1Cc1ccccc1	10	7	10	15	65*	18
CN(C)c1ccc(O)c2c1CC1CC3[C@@H](N(C)C)C(=O)C(C(N)=O)=C(O)[C@]3(O)C(=O)C1=C2O (stereo partly drawn)	21	47	35	9	90*	23
O=C(O)C1Nc2c(O)cccc2C2C=CCC12 (stereo not drawn)	16	71*	74*	6	103*	26
O=C(O)c1ccc(N/N=C/c2ccc(OC(=O)c3cccc(Cl)c3)cc2)cc1	1	40	10	0	7	61*
COc1cc(N)ccc1Nc1c2ccccc2nc2ccccc12	6	nt	87*	nt	-14	-62
COc1cc(OC)cc(C(=O)OCC(=O)Nc2nnc(-c3ccccc3)o2)c1	4	-11	0	-3	0	3
CCOC(=O)c1ccc(NC(=O)C2CC(O)CN2S(=O)(=O)c2ccc(C)cc2)cc1 (stereo not drawn)	-2	-6	-1	-5	2	42*
COC(=O)c1ccc(OCC(=O)Nc2nn(-c3ccccc3)nc2C(N)=O)cc1	-2	2	-2	-11	-27	50*
O=C(COC(=O)c1cc(=O)c2ccccc2o1)NCc1ccccc1	-3	-3	0	-7	2	1
O=C(CSc1nnc(CNC(=O)c2ccccc2)o1)NCc1ccc2c(c1)OCO2	3	-5	1	-8	2	1
COc1ccc2c(COC(=O)CC3Sc4ccccc4NC3=O)cc(=O)oc2c1 (stereo not drawn)	-1	3	3	11	-1	-1
Cn1cnnc1SCC(=O)Nc1ccc(OCc2ccccc2)cc1	1	-4	2	-3	-10	67*
SMILES	STEP block	Scp-1 inhibitor	LMPTP block	HKDC1 inhibitor	DNMT1 inh	SUMO1-SIM PPI
Cc1ccc(C(=O)N/N=C/c2ccc([N+](=O)[O-])s2)cc1	24	104*	47	10	3	-19
O=C(O)C1Nc2ccc(Br)cc2C2C=CCC12 (stereo not drawn)	94*	69*	84*	28	93*	94*
CC(=NNc1nc2ccccc2o1)c1ncccn1	-2	15	0	-11	4	-14
NC(=O)c1cc(S(=O)(=O)NCc2ccc(F)cc2)cs1	-2	-5	0	-4	-1	2
CCN(C[C@H]1N[C@@](Cc2ccccc2)(C(=O)OC)[C@H]2C(=O)N(Cc3ccccc3)C(=O)[C@@H]12)C(=O)C1CCCCC1	0	-5	0	-2	4	3
COc1ccc(Nc2nc(-c3ccc4c(c3)NC(=O)CO4)cs2)cc1	0	1	54*	-2	-26	-4
CC(CCC(=O)O)C1CCC2C3CCC4C[C@H](O)CCC4(C)C3CC(=O)C12C (stereo partly drawn)	1	-6	-1	0	1	-1
CCN(CC)c1ccc(C(=C2C=CC(=[N+](CC)CC)C=C2)c2ccccc2)cc1	2	-10	2	14	30	-4
Cc1ccccc1CN1C(=O)C(C)Sc2ccc(-c3ccco3)cc21 (stereo not drawn)	2	nt	1	nt	58*	6
CCCC(=O)Nc1sc(Cc2ccccc2)c(C)c1C(N)=O	-1	-10	1	-27	-3	1
CCS(=O)(=O)N1Cc2ccccc2CC1C(=O)Nc1ccc(F)c(F)c1F (stereo not drawn)	0	-1	1	3	-6	0
O=C(/C=C/c1ccc(Br)cc1)NC(=O)c1ccccc1O	13	59*	56*	0	0	21
O=C(O)c1cc(-c2ccco2)nc2ccc(Br)cc12	66*!	80*!	26	30	106*!	57*!
CCN1/C(=C/c2ccc3ccccc3[n+]2CC)C=Cc2ccccc21	24	104*	46	-19	40	19
CC(C)CS(=O)(=O)C1=NN2C(=N)/C(=C\c3ccc(OC(=O)c4ccco4)cc3)C(=O)N=C2S1	10	69*	5	15	10	-6
CC(C)CC(=O)O/N=C1\C(=O)N(c2ccccc2)c2ccccc21	-5	-12	-1	12	5	-14
CCOc1cccc(/C=N/NC(=O)C2CCCC2)c1O	4	-7	0	-11	-1	-3
COc1cccc(N2CCN(C(=O)c3nc4nc(C)cc(C)n4n3)CC2)c1	-1	-7	2	-15	-1	1
CN(CC(=O)N(C)CC(=O)Nc1c(Cl)cccc1Cl)Cc1ccccc1F	-3	-5	-1	-3	1	5
Cc1nnsc1-c1c(C(=O)N2CCOCC2)c(C)nn1-c1ccccc1	-1	-4	0	-4	-2	10
Cn1c2ccccc2c(=O)c2cc(C#Cc3ccccn3)ccc21	4	58*	11	3	26	-15
